A short description of series [1]: Chemical stability of the compound in acidic pH solution. The series is classed as physicochemical.
The nature of series [2]: Chemical stability of the compound in neutral pH solution. The series is classed as physicochemical.
Series [3] is described as follows: Stability in pH 3.1 solution assessed as half-life at 37 degC. The series is classed as physicochemical.
The nature of series [4]: Stability in pH 1 solution assessed as half-life at 37 degC. The series is classed as physicochemical.
Series [5] in a line: Stability in pH 7.4 solution assessed as half-life at 37 degC. In kind it is physicochemical.
Series [6] can be described thus: Chemical Stability of the compound in pH 1 solution. The series is classed as physicochemical. The conditions noted are these: buffer.
For series [7], the system named is Caco-2. In words: Drug level in basal side of human Caco2 cells assessed as BMS-582949 level incubated at 37 degC for 2 hrs. The series is classed as ADME, cell-based. To be noted: caco-2, 2 h. In short, it runs like this: (§1)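 Compounds loaded on apical side of Caco-2 monolayers and incubated at 37 °C for 2 h; prodrug, intermediate and parent measured on apical and basal sides.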

For series [8], the system named is Rattus norvegicus. Put plainly: Inhibition of paw swelling in Lewis rat adjuvant arthritis model assessed as reduction in hind paw volume at 3 mg/kg, po bid beginning on day 11 post adjuvant challenge by volume displacement plethysmometry method relative to control. The series is classed as functional. The conditions noted are these: 264 h. In short, it runs like this: (§2)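 Male Lewis rats given complete Freund's adjuvant on day 1; from day 11 compounds dosed orally BID in 0.5 mL vehicle (prodrug as aqueous suspension in 0.75% Methocel, 0.1% Tween 80; parent in PEG 300). Paw volume measured 3 times per week for rest of study; paw swelling inhibition reported.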

Series [9] can be described thus: Solubility in pH 6.5 solution. The conditions noted are these: buffer.
The test system of series [10] is Rattus norvegicus. Put plainly: Inhibition of LPS-induced TNFalpha level in Lewis rat at 0.03 to 10 mg/kg, po dosed 1 hr before LPS challenge and measured 90 mins post LPS challenge by ELISA method. In kind it is functional. In short, it runs like this:
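Male Lewis rats (200-250 g) dosed orally 1 h before IP injection of 10ug E. coli O111:B4 LPS in 1.0 mL sterile saline; prodrug as suspension in 0.75% Methocel, 0.1% Tween 80, parent in PEG 300, controls given vehicle. Blood taken 90 min after LPS; serum TNF measured by ELISA; ED50 expressed as parent equivalent.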
(In general: In an ELISA, binding on a coated surface is turned into a signal by an enzyme label.)

Series [11] in a line: Cmax in Sprague-Dawley rat at 100 mg/kg, po after 24 hrs by LC/MS/MS method. In kind it is ADME, organism-based. To be noted: in vivo. Further details: dose 100 mg/kg, route oral; call rule not given here.
The nature of series [12]: AUC (0 to 24 hrs) in Lewis rat adjuvant arthritis model at 1 mg/kg, po bid beginning on day 11 post adjuvant challenge. The series is classed as ADME, organism-based. Further details: dose 1 mg/kg, time < 24 hr, route oral. To be noted: in vivo.
Series [13] can be described thus: AUC in Sprague-Dawley rat at 10 mg/kg, po after 24 hrs by LC/MS/MS method. In kind it is ADME, organism-based. Further details: time < 24 hr, dose 10 mg/kg, route oral. The conditions noted are these: in vivo.
The nature of series [14]: Cmax in Sprague-Dawley rat at 1 mg/kg, po after 24 hrs by LC/MS/MS method. In kind it is ADME, organism-based. Further details: dose 1 mg/kg, route oral. The conditions noted are these: in vivo.
Series [15] relates to Caco-2. Put plainly: Drug level in apical side of human Caco2 cells assessed as BMS-582949 level incubated at 37 degC for 2 hrs. The series is classed as ADME, cell-based. To be noted: caco-2, 2 h. In short, it runs like this: as §1
Series [16] can be described thus: Solubility in pH 1.2 solution. To be noted: buffer.
A short description of series [17]: Cmax in cynomolgus monkey at 10 mg/kg, po after 24 hrs by LC/MS/MS method. The series is classed as ADME, organism-based, Macaca fascicularis. Further details: dose 10 mg/kg, route oral. To be noted: in vivo.
The test system of series [18] is Rattus norvegicus. In words: Inhibition of paw swelling in Lewis rat adjuvant arthritis model assessed as reduction in hind paw volume at 1 mg/kg, po bid beginning on day 11 post adjuvant challenge by volume displacement plethysmometry method relative to control. The series is classed as functional. To be noted: 264 h. In short, it runs like this: as §2
Series [19] is described as follows: Bioavailability in cynomolgus monkey at 10 mg/kg, po after 24 hrs by LC/MS/MS method. In kind it is ADME, organism-based, Macaca fascicularis. The conditions noted are these: in vivo.
A short description of series [20]: Cmax in Sprague-Dawley rat at 10 mg/kg, po after 24 hrs by LC/MS/MS method. In kind it is ADME, organism-based. Further details: dose 10 mg/kg, route oral. The conditions noted are these: in vivo.
Series [21] has as its system Rattus norvegicus. Put plainly: Bioavailability in Sprague-Dawley rat at 100 mg/kg, po after 24 hrs by LC/MS/MS method. The series is classed as ADME, organism-based. To be noted: in vivo.
The nature of series [22]: AUC in Sprague-Dawley rat at 100 mg/kg, po after 24 hrs by LC/MS/MS method. To be noted: in vivo. Further details: time < 24 hr, dose 100 mg/kg, route oral. In kind it is ADME, organism-based.
Series [23] can be described thus: AUC in Sprague-Dawley rat at 1 mg/kg, po after 24 hrs by LC/MS/MS method. The series is classed as ADME, organism-based. Further details: time < 24 hr, dose 1 mg/kg, route oral. To be noted: in vivo.
Series [24] in a line: Bioavailability in Sprague-Dawley rat at 10 mg/kg, po after 24 hrs by LC/MS/MS method. The series is classed as ADME, organism-based. To be noted: in vivo.
Series [25] is described as follows: AUC (0 to 24 hrs) in Lewis rat adjuvant arthritis model at 3 mg/kg, po bid beginning on day 11 post adjuvant challenge. In kind it is ADME, organism-based. Further details: dose 3 mg/kg, time < 24 hr, route oral. To be noted: in vivo.
Series [26] can be described thus: Bioavailability in Sprague-Dawley rat at 1 mg/kg, po after 24 hrs by LC/MS/MS method. The series is classed as ADME, organism-based. The conditions noted are these: in vivo.
Series [27] is described as follows: AUC in cynomolgus monkey at 10 mg/kg, po after 24 hrs by LC/MS/MS method. The series is classed as ADME, organism-based, Macaca fascicularis. Further details: dose 10 mg/kg, time < 24 hr, route oral. To be noted: in vivo.
Series [28] in a line: Chemical stability of the compound in pH 7.4 potassium phosphate buffer at 10 uM incubated for 1 hr by LC/MS/MS method. The series is classed as physicochemical. The conditions noted are these: read-out: Stability. In short, it runs like this:
(§3)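 Compound at 10 µM in 89 mM potassium phosphate buffer, pH 7.4, 37 °C, incubated with or without porcine liver esterase; started by compound addition, aliquots at 0, 15, 30, 60 min, acetonitrile added, centrifuged at 4 °C, remaining compound measured by LC/MS/MS.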

The subject of series [29] is Caco-2. In words: Drug level in apical side of human Caco2 cells incubated at 37 degC for 2 hrs. The series is classed as ADME, cell-based. The conditions noted are these: caco-2, 2 h. In short, it runs like this:
as §1

Series [30] can be described thus: Chemical stability of the compound in pH 7.4 potassium phosphate buffer at 10 uM incubated for 0.5 hrs by LC/MS/MS method. The series is classed as physicochemical. The conditions noted are these: read-out: Stability. In short, it runs like this:
as §3

Series [31] has as its target T1, Liver carboxylesterase (Sus scrofa, UniProt Q29550).
T1 sequence (Q29550 whole entry): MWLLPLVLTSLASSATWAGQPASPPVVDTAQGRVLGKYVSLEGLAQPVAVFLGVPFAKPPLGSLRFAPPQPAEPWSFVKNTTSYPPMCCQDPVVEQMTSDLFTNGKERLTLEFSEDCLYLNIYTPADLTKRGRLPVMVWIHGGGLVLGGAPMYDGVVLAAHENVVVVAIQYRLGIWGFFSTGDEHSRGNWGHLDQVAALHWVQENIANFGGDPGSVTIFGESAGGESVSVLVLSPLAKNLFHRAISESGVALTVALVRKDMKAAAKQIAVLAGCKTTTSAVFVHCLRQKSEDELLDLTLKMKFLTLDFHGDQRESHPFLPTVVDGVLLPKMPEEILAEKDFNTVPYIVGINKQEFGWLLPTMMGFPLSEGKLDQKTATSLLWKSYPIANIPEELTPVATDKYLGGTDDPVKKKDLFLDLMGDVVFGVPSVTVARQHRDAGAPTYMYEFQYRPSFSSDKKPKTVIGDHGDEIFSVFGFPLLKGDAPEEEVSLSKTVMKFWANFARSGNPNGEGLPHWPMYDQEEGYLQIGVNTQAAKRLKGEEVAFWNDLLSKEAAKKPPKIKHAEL
In words: Stability assessed as porcine liver esterase-mediated drug degradation by measuring compound remaining level in pH 7.4 potassium phosphate buffer at 10 uM incubated for 1 hr by LC/MS/MS. The series is classed as ADME, tissue-based. The conditions noted are these: pig, read-out: Stability. In short, it runs like this:
(§4)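 Porcine liver esterase with substrate at 10 µM in 89 mM potassium phosphate pH 7.4, 37 °C. Reaction started by adding compound. Aliquots taken at 0, 15, 30 and 60 min and quenched with acetonitrile. After centrifugation at 4 °C, percent remaining quantified by LC/MS/MS.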

For series [32], the target named is T1, Liver carboxylesterase. Put plainly: Stability assessed as porcine liver esterase-mediated drug degradation by measuring compound remaining level in pH 7.4 potassium phosphate buffer at 10 uM incubated for 0.25 hrs by LC/MS/MS. The series is classed as ADME, tissue-based. To be noted: pig, read-out: Stability. In short, it runs like this:
as §4

In series [33] the target is T1, Liver carboxylesterase. Put plainly: Stability assessed as porcine liver esterase-mediated drug degradation by measuring compound remaining level in pH 7.4 potassium phosphate buffer at 10 uM incubated for 0.5 hrs by LC/MS/MS. The series is classed as ADME, tissue-based. The conditions noted are these: pig, read-out: Stability. In short, it runs like this: as §4

The nature of series [34]: Chemical stability of the compound in pH 7.4 potassium phosphate buffer at 10 uM incubated for 0.25 hrs by LC/MS/MS method. To be noted: read-out: Stability. The series is classed as physicochemical. In short, it runs like this:
as §3

≈ marks a conversion by molar mass, not a printed value.

On to `CCCN(C(=O)OCOC(=O)/C=C/C(=O)O)C(=O)c1cn2ncnc(Nc3cc(C(=O)NC4CC4)ccc3C)c2c1C`, for which the Stability result in series [1] and in series [2] was “Stable” throughout.

One may read the half-life as how long it takes for the measured level to halve. For `CCCNC(=O)c1cn2ncnc(Nc3cc(C(=O)N(COP(=O)(O)O)C4CC4)ccc3C)c2c1C.CCN(C(C)C)C(C)C`, the half-life in series [3] was under 0.25 h; in [4], under 0.25 h; in [5], 257 h.

Take `CCCN(C(=O)OCOP(=O)(O)O)C(=O)c1cn2ncnc(Nc3cc(C(=O)NC4CC4)ccc3C)c2c1C`: the figures for the Stability result in series [2] and in [6] were “Unstable” and “Stable”, respectively.

As for `CCCN(COP(=O)(O)O)C(=O)c1cn2ncnc(Nc3cc(C(=O)NC4CC4)ccc3C)c2c1C.CCN(C(C)C)C(C)C`, the half-life in series [3] is under 0.25 h; in series [4], under 0.25 h; in series [5], 54 h.

The inhibition in vivo is the change of the read-out against control, counted positive when it falls. The term solubility denotes the dissolved amount per volume that the medium holds. A word on the Cmax: it is the highest concentration seen after dosing. The AUC is concentration integrated over time. As usually defined, the bioavailability is dose-corrected exposure relative to a reference, in per cent. With `CCCNC(=O)c1cn2ncnc(Nc3cc(C(=O)NC4CC4)ccc3C)c2c1C` [BMS-582949], the Drug uptake entry with Caco-2 [7] and with Caco-2 [15] was “Active” in each case. Also, the inhibition in vivo at 3 mg/kg with Rattus norvegicus [8] stood at 35%. In addition, the solubility in series [9] came out at 0.003 mg/mL (≈ 7.38 µM); in [16] it was 0.28 mg/mL (≈ 689 µM). This compound also came in with an ED50 in the series on Rattus norvegicus [10] of 0.88 mg. The peak concentration (Cmax) worked out at 3 µM in series [11], 0.8 µM in [14], 1 µM in series [17] and 4.3 µM in [20]. For the same compound, the AUC at 24 h in series [12] came out at 6.7 µM·h; in series [13], 23 µM·h; in series [22], 3 µM·h; in series [23], 4.2 µM·h; in series [25] it was 25.3 µM·h; in series [27], 7.6 µM·h. Moreover, the inhibition in vivo at 1 mg/kg with Rattus norvegicus [18] is 27%. The bioavailability in series [19] amounted to 16%; in series [24] it was 31%; in series [26], 55%. In addition, the F with Rattus norvegicus [21] is listed as 4.3%.

For the compound `CCCN(C(=O)OCOC(=O)Cc1ccc(O)cc1)C(=O)c1cn2ncnc(Nc3cc(C(=O)NC4CC4)ccc3C)c2c1C`, the remaining at 1 h, 10 µM was 75% in [28] and 5.8% at Liver carboxylesterase [31]. Further, the Drug uptake entry in the series on Caco-2 [29] is recorded as “Active”. Also, the remaining at 0.5 h, 10 µM in series [30] is 93%; at Liver carboxylesterase [33], 6.9%. Also, the remaining at 0.25 h, 10 µM at Liver carboxylesterase [32] stood at 8.2%; in series [34], 100%.

Consider `CCCNC(=O)c1cn2ncnc(N(COP(=O)([O-])O)c3cc(C(=O)NC4CC4)ccc3C)c2c1C.[Na+]`, for which the half-life in [3] is under 0.25 h; in [4], under 0.25 h; in series [5], 20 h.
